B1: tRNA (parent)
chain: GUUCCGUUGGCGUAAUGGUAACGCGUCUCCCUCCUAAGGAGAAGACUGCGGGUUCGAGUCCCGUACGGAACG

These results are taken from the RNAGym collection of RNA variant scans (doi:10.1126/science.aae0568).

Variants at the floor of the assay were thinned out.

The variants in the data set derive from B1. As to the kind of experiment: yeast fitness relative to wild type (ratio to wild type); higher = fitter; tRNA-Arg(CCU), competitive growth, 37 C, YPD. Put shortly:
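Variants of the tRNA-Arg(CCU) gene were chemically synthesised with a 3% per-site mutation rate across 69 sites and placed at the native genomic locus in Saccharomyces cerevisiae. Six parallel replicates of the pooled strains were competed in YPD at 37°C for 24 hours, and gene amplicons from the start and end populations were read by 100-nucleotide paired-end sequencing. Darwinian fitness relative to wild type was derived from changes in genotype frequencies. Genotypes required ≥ 100 starting reads, and estimates < 0.5 were set to 0.5.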
Regarding C4G A15C C29G G48A, the yeast fitness is ≤ 0.5.

Turning to C4A U13G, the yeast fitness was 0.619. As for C4A U13A, the figure is 0.595; as for C4G A15G A37U A40C G48A G50C, 0.515. In the case of C4A G6C U8A A20C A21U C31A C33U C46U A57G, the yeast fitness was ≤ 0.5. In the case of C4A U35A A37U, the yeast fitness is ≤ 0.5. Turning to C4G A21C G23C A36U A57U C60G G68C, the yeast fitness is ≤ 0.5. With C4A C66U A69C, the yeast fitness was 0.585.

C4A U32C G68C: the yeast fitness worked out at 0.867. C4G A15U U54G C55U: the yeast fitness is 0.51. As for C4A U8A C24U G44A A70C, the yeast fitness is ≤ 0.5.

In the case of C4A G18A C27A A37C G56A G68U, the yeast fitness is ≤ 0.5. In the case of C4A G17A G41A it was 0.525; in that of C4A G18A U59G, 0.657. Turning to C4G A14G A37U G38A G63C, the yeast fitness was ≤ 0.5. As for C4A G6A A69U, the yeast fitness amounted to 0.623. For the variant C4G A21G C24G C34U U53C C55G C62A, the yeast fitness is ≤ 0.5. Consider C4G A14G G63A, for which the yeast fitness was ≤ 0.5.

With C4A U7A C31A, the yeast fitness is 0.678. As for C4A G6A C29G, the yeast fitness is 0.549. On to C4A G56C C66U, for which the yeast fitness was ≤ 0.5.

Regarding C4A G25A A40C A65C, the yeast fitness is ≤ 0.5. C4A G9A U16A A40G C46U: the yeast fitness is ≤ 0.5.

In the case of C4A G25C U26A C61A, the yeast fitness was ≤ 0.5. C4A U47C A70C: the yeast fitness stood at 0.749. As for C4A G9A G44C G51A G58C U59A, the yeast fitness was ≤ 0.5.

C4A C62G C66U: the yeast fitness was ≤ 0.5. For the variant C4G A20C U26G C33U G44C U59A G67A, the yeast fitness is ≤ 0.5.

With C4G A20G C27G C29G C55A A57U A69U, the yeast fitness was determined as 0.629. Turning to C4A G17A A42U C55G, the yeast fitness was ≤ 0.5.

For the variant C4A G10C G58A, the yeast fitness worked out at 0.713. C4A G17C A36U G39A A42C G50U G63A: the yeast fitness is 0.589. Turning to C4G A14C G25C, the yeast fitness is 0.8. For C4A G25C C29G G41A C49U A65G C66U, the yeast fitness is ≤ 0.5.

Consider C4G A14U C66U, for which the yeast fitness is ≤ 0.5. Consider C4A U32C C33U C49G, for which the yeast fitness is ≤ 0.5. For C4G A21G A45U C49U C60A, the yeast fitness was ≤ 0.5.

Regarding C4G A14G G68A, the yeast fitness is 0.59. Consider C4A G51A A70G, for which the yeast fitness is 0.58.

For C4A G18C C29A C31A A70C, the yeast fitness was ≤ 0.5. In the case of C4A G6A C29G A57G it was 0.535; in that of C4A G6A U64A, ≤ 0.5. As to C4A U32A, the yeast fitness was 0.876. On to C4A G17C A21U C33G, for which the yeast fitness was determined as 0.517.

Consider C4G A21U C33U A42G A57U, for which the yeast fitness stood at 0.683. Turning to C4A G17C A20G C31G A37C, the yeast fitness was ≤ 0.5.

For C4A G39C G51A, the yeast fitness was ≤ 0.5. As for C4A U32G A45G C49U A70U, the figure is ≤ 0.5; as for C4A G25A A45U, 0.593; as for C4A U32C C46G, 0.599. For C4A G52C A57C G63C, the yeast fitness amounted to 0.56. As to C4A U19G U35C, the yeast fitness was ≤ 0.5. C4A G17C U19C A21U C33G: the yeast fitness is ≤ 0.5. Consider C4G A21C C27A U28G, for which the yeast fitness turned out to be 0.614.

Turning to C4A G17C G23C A45C, the yeast fitness is 0.527. Take C4A U8C G58A: the yeast fitness is ≤ 0.5. On to C4G A20U C66U, for which the yeast fitness is ≤ 0.5. For C4A G17C A20U C22U, the yeast fitness was ≤ 0.5.

Turning to C4G A21C C22U, the yeast fitness turned out to be 0.626. As for C4A G23A C24G, the yeast fitness was ≤ 0.5. As to C4A G39C G41C, the yeast fitness was ≤ 0.5. Turning to C4G A20U G58C, the yeast fitness is ≤ 0.5. In the case of C4A C62U, the yeast fitness was 0.852. With C4A C62A, the yeast fitness was 0.675. In the case of C4A G9A C49A U53C it was ≤ 0.5. In the case of C4G A21G U28A A69U, the yeast fitness is ≤ 0.5.

With C4A U8A G17C C31U, the yeast fitness was determined as 0.558. Turning to C4G A20U A57U, the yeast fitness was ≤ 0.5.

Consider C4A U7C U26G A65C, for which the yeast fitness is 0.59.

Consider C4A U32C A40U, for which the yeast fitness came out at 0.517.

For the variant C4A U26G G44C G58A, the yeast fitness was determined as 0.535.

C4A G52C C62U: the yeast fitness was ≤ 0.5. Take C4A G10A G23A C55G C60A: the yeast fitness is ≤ 0.5. Take C4A G17A C27U C33U: the yeast fitness is ≤ 0.5. On to C4A G23A C33G G58C, for which the yeast fitness is ≤ 0.5. In the case of C4A G17A G51A C60G A70U it was ≤ 0.5; in that of C4G A21C G39C A42U G48C, ≤ 0.5. In the case of C4A U28A it was 0.761; in that of C4G A20U C29G C31A G38A, ≤ 0.5. In the case of C4A G18A C22U G44C C46U C49U, the yeast fitness is ≤ 0.5. In the case of C4A U13A C30A U32C C61G G68C it was ≤ 0.5; in that of C4A U7A C31U C61G, ≤ 0.5; in that of C4A G38A C55G, ≤ 0.5. In the case of C4A G6A G23A C49A U59C C62U A65U A70C it was ≤ 0.5.

Consider C4A U7C A15G C30A A57C, for which the yeast fitness was ≤ 0.5. For C4A G25C, the yeast fitness was found to be 0.833. For the variant C4A G68A, the yeast fitness was found to be 0.962. On to C4A G68U, for which the yeast fitness is 0.831. Take C4A U16G G52C U64A: the yeast fitness was ≤ 0.5. In the case of C4A G17C G23C U53A it was ≤ 0.5; in that of C4A G23C G50A A57G, 0.62; in that of C4A U32C C66U, 0.707. In the case of C4G A14U C24G C31G C61G it was ≤ 0.5; in that of C4G A14C U47C, ≤ 0.5.

For the variant C4G A21U A36C C61A, the yeast fitness turned out to be 0.615. Take C4G A21C C22U C61U: the yeast fitness is ≤ 0.5. On to C4A G44C, for which the yeast fitness was determined as 0.742.

Turning to C4G A14C C30U A40U G52C G67A, the yeast fitness was ≤ 0.5. C4G A14G C33U: the yeast fitness is ≤ 0.5. In the case of C4A G18A G44C C46U C49U G67A A70U it was ≤ 0.5; in that of C4G A21G G50A, 0.718; in that of C4A U35C G48C C55U G56A C62U, ≤ 0.5.

As to C4A U19A G44A U53C A70U, the yeast fitness was ≤ 0.5. Consider C4A G17C C49U C62G, for which the yeast fitness was ≤ 0.5. For C4A G17A G41A C66U, the yeast fitness is 0.508. With C4G A14U C31U A40G, the yeast fitness was ≤ 0.5. As for C4G A14U C30U G48C, the figure is ≤ 0.5.

Regarding C4A G17A C60G A70G, the yeast fitness was ≤ 0.5. As for C4G A15G C29A C34U C66G, the figure is ≤ 0.5; as for C4A U16G C22U G23U A42C G50C C66U, ≤ 0.5.

On to C4A G23C C49U G58A A69C, for which the yeast fitness turned out to be 0.535. Consider C4G A20U A43C G50A, for which the yeast fitness is ≤ 0.5. In the case of C4A G18A C29U C66A it was ≤ 0.5. Regarding C4A G17C G51C G58A, the yeast fitness is ≤ 0.5. Turning to C4A G48A C61U, the yeast fitness was determined as 0.661. For C4G A14U C46U C60U A65C, the yeast fitness is ≤ 0.5. For C4A U28C G56A C61U, the yeast fitness was ≤ 0.5. Consider C4A U19G C31G A45C C46G G56C G63A U64C G67C, for which the yeast fitness was ≤ 0.5. Consider C4A U26C A65C, for which the yeast fitness was ≤ 0.5.

As for C4A G23C G56C U59A A65G, the yeast fitness is ≤ 0.5. C4A G18A G44C C46U C49U: the yeast fitness was ≤ 0.5. With C4A U53C, the yeast fitness turned out to be 0.691. For the variant C4G A20U C60U A70U, the yeast fitness amounted to 0.651. C4A U19G A45G C46U: the yeast fitness was ≤ 0.5. As for C4G A21G G67C, the yeast fitness turned out to be 0.631.

C4A G38C C55G A69C: the yeast fitness is ≤ 0.5. Turning to C4A G10C G63C A69U, the yeast fitness was ≤ 0.5. For the variant C4A U35C C66A, the yeast fitness is ≤ 0.5. In the case of C4G A14G C24U U32G A43G C66U, the yeast fitness is ≤ 0.5.

C4A U28C A42G A65U A69C: the yeast fitness was ≤ 0.5. In the case of C4A U32C G58C it was 0.588; in that of C4G A20G A70C, 0.758. As for C4A G12C A37G G38A, the yeast fitness was ≤ 0.5. Regarding C4G A14G A69U, the yeast fitness was 0.52. For C4G A14G A69C, the yeast fitness was determined as 0.508.

In the case of C4A G38A, the yeast fitness was 0.805. Regarding C4A G18A C27A A37C C61A, the yeast fitness is ≤ 0.5. With C4A G23A C33G G63C A65U, the yeast fitness was ≤ 0.5.

As for C4G A21G A43C C46A A57C C62G C66U, the yeast fitness is ≤ 0.5. As for C4A U32C G67A, the yeast fitness was 0.655. In the case of C4G A15C G50C U54C, the yeast fitness was ≤ 0.5. As for C4G A15G G23A C34G, the figure is 0.538; as for C4A U7A A14G G17C C61U, 0.543; as for C4G A21U C49U G56C, ≤ 0.5.

Turning to C4G A21U, the yeast fitness stood at 0.696. C4G A21G: the yeast fitness turned out to be 0.997. For the variant C4A U28A C31G A40U A65U G68C, the yeast fitness was ≤ 0.5. In the case of C4A G10A G23A U28C C55G C60A, the yeast fitness is ≤ 0.5. For C4G A15U C34G A36C, the yeast fitness is ≤ 0.5. For the variant C4A G6A A65U, the yeast fitness came out at 0.539. In the case of C4A G12C U19C C22U C24G A43U C61A, the yeast fitness was ≤ 0.5. As for C4G A14U, the figure is 0.78; as for C4G A14G, 0.78; as for C4G A14C, 0.568. With C4A U13A A21G G58C G68A, the yeast fitness came out at 0.607.

With C4A G12C U13G C30U G58C, the yeast fitness was ≤ 0.5. As for C4A U19G, the figure is 0.742. On to C4A U19A, for which the yeast fitness was 0.854. In the case of C4A G39A G52C C55G it was ≤ 0.5; in that of C4A G23A C30U C31G A40C, ≤ 0.5. In the case of C4A G25C C61G, the yeast fitness is 0.711.

In the case of C4A U35C, the yeast fitness stood at 0.834. Turning to C4A U13G A45U U47A U59C, the yeast fitness is ≤ 0.5. As for C4G A21U C66G, the figure is ≤ 0.5; as for C4G A15U G18C G23C C24G G56C, ≤ 0.5. As for C4G A20U C31G, the figure is 0.555.

For C4A G12C U19C C24G A43U U54C C61A, the yeast fitness is ≤ 0.5.
